Hits are enriched below; roughly 2.5% of the tested compounds scored in any of these assays.
FLuc inhib CS: inhibits firefly luciferase, flagging false hits in luciferase inhibition screens; 200,000 tested, 1.5% active; inhibition, % at 10 µM; ATPLite firefly luciferase biochemical luminescence, 10 min;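 active = inhibition above about 50% when tested at 10 µM, limit read from the data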
FLuc act counter: firefly luciferase counter-screen for stimulation assays. P08659. ATPlite luciferase biochemical, luminescence, 10 min; 0 = ATP-free wells, 1 = DMSO control. activation factor at 10 µM. 200,000 tested, under 10 active. AID 1027;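 active = luciferase activation factor, scaled between plate controls, of at least 2 with compound at 10 µM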
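System: cell-free luciferase reagent; medium: PBS as buffer for the ATP substrate; doses: test compounds dosed from 2 mM stocks in 100% DMSO; incubation: 10 min, room temperature; measured by: luminescence from luciferase reaction; read-out: luciferase activation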
Diaphorase inh: inhibits diaphorase or chemically oxidizes, flagging diaphorase assay artifacts. 190,000 tested, 0.69% active. AID 1217. inhibition, % at 20 µM. diaphorase resazurin-to-resorufin fluorescence, NADH, 16 min; bacterial (C. kluyveri) enzyme, not human;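 active = primary screen inhibition at 20 µM above a set limit, cut at about 50% in these data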;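 note: plate controls were DMSO with full reaction for no effect and wells lacking NADH for full effect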
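System: Diaphorase enzyme from Clostridium kluyveri | Amount: Enzyme working solution with 0.14 U/mL diaphorase | Benchmarks: No-NADH positive control and DMSO neutral control | Signal: Fluorescence of resorufin formed from resazurin, Ex 544/Em 590 nm | Schedule: 16-min room-temperature incubation before reading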
PMI act satM6P: PMI (human) activation, high substrate; 190,000 tested, 0.34% active; activation factor at 20 µM; coupled PMI enzyme assay, resazurin fluorescence, 20 min; hits give high values; 1 = untreated enzyme, 0 = substrate-free blank; AID 1216;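 active = activation factor of 2 or more at 20 µM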
Target sequence (P34949 whole entry, looked up): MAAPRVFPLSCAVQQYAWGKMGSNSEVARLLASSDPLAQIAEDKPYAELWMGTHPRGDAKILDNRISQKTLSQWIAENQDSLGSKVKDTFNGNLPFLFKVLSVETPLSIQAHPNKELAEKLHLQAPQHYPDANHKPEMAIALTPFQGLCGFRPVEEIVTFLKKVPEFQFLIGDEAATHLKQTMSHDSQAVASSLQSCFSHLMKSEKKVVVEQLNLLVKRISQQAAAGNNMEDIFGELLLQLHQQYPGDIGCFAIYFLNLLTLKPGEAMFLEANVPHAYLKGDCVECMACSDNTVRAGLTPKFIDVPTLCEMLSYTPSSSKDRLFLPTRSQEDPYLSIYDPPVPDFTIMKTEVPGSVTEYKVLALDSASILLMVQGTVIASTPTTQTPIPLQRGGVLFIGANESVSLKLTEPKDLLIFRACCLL
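Material: human phosphomannose isomerase with PGI, G6PDH, diaphorase coupling enzymes. Quantity: 15 ng/mL PMI. Medium: HEPES pH 7.4 buffer with MgCl2 and Tween-20. Reagent: Near-saturating mannose-6-phosphate, 1.0 mM. Compound: 20 µM single dose. Times: enzyme reaction with compound 20 min at room temperature. Detection: resorufin fluorescence at Ex 544/Em 590 nm.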
PMI act: phosphomannose isomerase (human) activation | purified human PMI, coupled resazurin fluorescence, 20 min; hits give high values; 1 = vehicle control, 0 substrate-free wells | P34949 | activation factor at 20 µM | 190,000 tested, 0.005% active;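 active = activation factor of 2 or more at 20 µM, relative to plate controls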
Diaph act CS: activates diaphorase or chemically reduces, flagging diaphorase assay artifacts; Diaphorase/resazurin coupled assay, resorufin fluorescence, 16 min; hits give high values; 1 = vehicle wells, 0 = NADH-free wells; activation factor at 20 µM; 190,000 tested, 0.005% active;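 active = diaphorase activity raised at least twofold by the compound at 20 µM; inactive = activation factor below 2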
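Material: purified diaphorase enzyme from Clostridium kluyveri; Also added: 0.114 mM NADH and 0.1 mM resazurin, final amounts; Doses: single compound dose of 20 µM, 1% DMSO final; Times: 16 min enzyme reaction, ambient temperature; Detection: resorufin fluorescence, excitation 544 nm, emission 590 nm; Measure: increased resorufin signal from activators or reducing compounds.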
Starred values were filed as active, the others as inactive; / = no result shown.

SMILES	FLuc inhib CS	FLuc act counter	Diaphorase inh	PMI act satM6P	PMI act	Diaph act CS
CC(C)(C)c1ccc(-c2nc(C=O)c3ccccn23)cc1	8	0.9	5	1	1	1
COc1ccccc1N1CCN(/N=C\c2sccc2C)CC1	2	1	-3	1	1.1	1
Cc1ccccc1/C(N)=N/OC(=O)/C=C/c1ccccc1	56*	0.4	13	0.9	0.9	0.9
O=c1c(O[C@@H]2O[C@H](CO)[C@H](O)[C@H](O)[C@H]2O)c(-c2ccc(O)c(O)c2)oc2cc(O)cc(O)c12	2	1	56*	0.5	0.4	0.4
CSc1ccc(-c2nc(O)c3cnccn23)cc1	-2	1	36	1.1	1.2	0.6
CC(=O)Nc1cccc(NC(=O)Nc2ccc(C(C)=O)cc2)c1	29	0.7	2	1	1	1
O=C1NC2(NN1c1ccccc1)C1CC3CC(C1)CC2C3 (configuration not stated)	-4	1	8	1	1	0.9
O=C(N/N=C/C1CCCCC1)c1cc(Cl)ccc1O	50*	0.5	3	1.1	1.1	1
N/C(=N\OC(=O)c1ccc(Br)o1)c1ccccn1	78*	0.2	8	1.1	1	0.9
Cc1cc(C)c2nc(NNC(=O)c3cc(=O)c4ccccc4o3)sc2c1	16	0.8	67*	0.7	0.8	0.3
Cc1cc(C(=O)CSc2nn3c(=O)c(C(C)(C)C)nnc3s2)c(C)n1C	-4	1	-6	1	1.1	1.1
Fc1ccc(NC(=S)NCc2cccs2)cc1	2	1	1	1	0.9	1
CCC(C)(C)n1nnnc1C(c1cc2ccc(OC)cc2[nH]c1=O)N1CCc2ccccc2C1 (configuration not stated)	-5	1	47	1.5	1.1	0.5
C=C1c2ccccc2NC(=S)N1Cc1ccc2c(c1)OCO2	-3	1	20	1.2	1.3	0.8
Cc1csc(NC(=O)c2cn3ccccc3n2)n1	94*	0.1	18	0.6	0.8	0.8
Cc1cc(C(C)C)n2c(nc3ccccc32)c1C#N	-6	1.1	13	1	1	0.9
CC(=O)/C(=N/Nc1cccc(C)c1)N1CCOCC1	-7	1.1	14	2.2*	1.7	0.9
Cc1ccc(N/C=C/C(=O)c2cccs2)cc1C	94*	0.1	16	0.8	0.9	0.8
Cc1cccc(N2C(=O)C(Oc3ccc(Cl)cc3Cl)C2C=O)c1C (configuration not stated)	-6	1.1	16	1	0.9	0.8
CNc1nc(-c2ccc3c(c2)CCN3C(=O)c2ccccc2F)c(C)s1	2	1	7	1.4	1.3	0.9
CCOC(=O)c1cnc2c(-c3ccc(Cl)cc3)cnn2c1C	57*	0.4	/	/	/	/
CCOC(=O)C1CCCN(C(=S)Nc2cccc(Cl)c2)C1 (configuration not stated)	-4	1	25	0.9	0.8	0.7
Cc1ccc(C)c(S(=O)(=O)N=Nc2c(O)[nH]c3ccccc23)c1	-2	1	-10	2.1*	1.8	1.1
Cc1ccc(N/N=C(\C#N)C(N)=S)cc1C	-2	1	-1	2.1*	1.3	1
CCOC(=O)c1c(C)oc2c1c(C=NCC1CCCO1)c(O)c1ccccc12 (configuration not stated)	2	1	75*	0.5	0.4	0.3
O=C(CSc1ccc(-c2ccccn2)nn1)c1ccc(F)cc1	-6	1.1	58*	0.4	0.4	0.4
CCOc1nc(-c2ccc(OC)cc2)ccc1-c1noc(-c2ccncc2)n1	-2	1	16	0.9	1	0.8
CC(NC(=S)Nc1ccc(S(=O)(=O)N2CCOCC2)cc1)C1CC2CCC1C2 (configuration not stated)	-3	1	19	0.9	0.8	0.8
COc1ccc(-n2nc(C(=O)NCC(=O)N3CCN(c4ccccn4)CC3)c3ccccc3c2=O)cc1OC	39	0.6	4	1	1	1
